Activity calls are given as the source filed them. The rule behind the calls is not given here.
Tests used:
[1] = Cytotoxicity against human HTB-54 cells after 72 hrs by MTT assay; type: functional; conditions: HTB-54, 72 h
In short: (§1)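 Cells were grown in medium with 10% fetal calf serum, 2 mM L-glutamine, penicillin/streptomycin and 10 mM HEPES (pH 7.4). Compounds were made up as a 0.1 M DMSO stock and serially diluted in medium to five doses between 0.01 and 100. Exposure was 72 h at 37 °C in humidified 5% CO₂. Read-out was MTT colorimetric, giving GI50 as the concentration reducing growth by 50%.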

K562 = experiment: Cytotoxicity against human K562 cells after 72 hrs by MTT assay; type: functional; conditions: K562, 72 h; in short: as §1
HeLa = experiment: Cytotoxicity against human HeLa cells after 72 hrs by MTT assay; type: functional; in short: as §1
CCRF-CEM [2] = experiment: Cell cycle arrest in human CCRF-CEM cells assessed as accumulation at S phase after 24 hrs using propidium iodide staining by flow cytometry; type: functional, cell-based
In short: (§2)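 CCRF-CEM cells were seeded at 10⁶ cells/ml in complete medium and exposed to 2.5 µM for 24 h. Cells were pelleted (700 g, 6 min, 4 °C), washed in PBS and fixed in 70% ethanol at 4 °C for 20 min. They were then stained with PI (50 µg/ml) plus RNase at 37 °C for 30 min. DNA content was read by flow cytometry on 10,000 events to give phase percentages. Six independent experiments, duplicate wells, mean SD.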

CCRF-CEM [3] = experiment: Cell cycle arrest in human CCRF-CEM cells assessed as accumulation at S phase at 2.5 uM using propidium iodide staining by flow cytometry; type: functional, cell-based; conditions: TDE = time-dependent effect; in short: as §2
HT-29 = experiment: Cytotoxicity against human HT-29 cells after 72 hrs by MTT assay; type: functional; conditions: HT-29, 72 h; in short: as §1
CCRF-CEM [4] = experiment: Cytotoxicity against human CCRF-CEM cells after 72 hrs by MTT assay; type: functional; in short: as §1
[5] = Cytotoxicity against human MEL-AC cells after 72 hrs by MTT assay; type: functional; in short: as §1
CCRF-CEM [6] = experiment: Cell cycle arrest in human CCRF-CEM cells assessed as accumulation at sub-G1 phase at 2.5 uM after 24 hrs using propidium iodide staining by flow cytometry; type: functional, cell-based; in short: as §2
CCRF-CEM [7] = experiment: Cell cycle arrest in human CCRF-CEM cells assessed as reduction of cell accumulation at G0/G1 phase at 2.5 uM after 24 hrs using propidium iodide staining by flow cytometry; type: functional, cell-based; in short: as §2
CCRF-CEM [8] = experiment: Induction of apoptosis in human CCRF-CEM cells at 6 uM after 48 hrs using V-FITC and propidium iodide staining by flow cytometry; type: functional
In short: (§3)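 CCRF-CEM cells were incubated with compound for 12 to 48 h. Cells (5×10⁵) were pelleted, washed in PBS and stained with annexin V-FITC plus propidium iodide for 15 min at 4 °C in the dark. Phosphatidylserine-exposing (apoptotic) cells were counted by flow cytometry. Five independent experiments, duplicate wells, mean SD.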

CCRF-CEM [9] = experiment: Induction of apoptosis in human CCRF-CEM cells at 2.5 uM after 24 hrs using V-FITC and propidium iodide staining by flow cytometry in presence of N-acetyl-cysteine
CCRF-CEM [10] = experiment: Induction of apoptosis in human CCRF-CEM cells at 6 uM after 12 hrs using V-FITC and propidium iodide staining by flow cytometry; type: functional; in short: as §3
CCRF-CEM [11] = experiment: Cell cycle arrest in human CCRF-CEM cells assessed as accumulation at S phase at 2.5 uM after 24 hrs using propidium iodide staining by flow cytometry; type: functional, cell-based; in short: as §2
CCRF-CEM [12] = experiment: Induction of increase in ROS level in human CCRF-CEM cells at 2.5 uM after 24 hrs using CM-H2DCFDA fluorescent probe by flow cytometry; type: functional, cell-based
In short: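 CCRF-CEM cells at 1×10⁶ cells/ml were cultured with or without 2.5 µM for 24 h. Cells (2×10⁶) were then loaded with 1 µM CM-H₂DCFDA for 60 min at 37 °C and fluorescence was read by flow cytometry. Results are expressed as fold over untreated cells, with 4-HPR as the positive control. Two independent experiments, triplicate wells, mean SD.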

`CCCCNC(=O)c1ccc2c(c1)S(=O)(=O)C=C2` showed a GI50 [1] of 90 nM, a GI50 (K562) of 2730 nM and a GI50 (HeLa) of 80 nM. The Activity (CCRF-CEM [2]) was “Dose-dependent effect”, the Activity (CCRF-CEM [3]) was “tde” and the GI50 (HT-29) was 2320 nM. The GI50 (CCRF-CEM [4]) was 280 nM and the GI50 [5] was 1420 nM.

In the case of `NC(=O)c1ccc2c(c1)S(=O)(=O)C=C2`, the GI50 [1] is reported as 220 nM, the GI50 (K562) is reported as 7850 nM and the GI50 (HeLa) is reported as 650 nM. The Activity (CCRF-CEM [2]) was “Dose-dependent effect”, the Activity (CCRF-CEM [3]) was “tde” and the GI50 (HT-29) was 5190 nM. It also gave a GI50 (CCRF-CEM [4]) of 3550 nM and a GI50 [5] of 3520 nM.

Work on `CN(Cc1ccccc1)S(=O)(=O)c1ccc2c(c1)S(=O)(=O)C=C2` yielded a GI50 [1] of 400 nM, a GI50 (K562) of 38100 nM and a GI50 (HeLa) of 10 nM. For the same compound, the Activity (CCRF-CEM [2]) was “Dose-dependent effect”, the Activity (CCRF-CEM [3]) was “tde” and the GI50 (HT-29) was 35000 nM. The GI50 (CCRF-CEM [4]) was 630 nM and the GI50 [5] was 2300 nM.

`COc1ccc(CCNS(=O)(=O)c2ccc3c(c2)S(=O)(=O)C=C3)cc1` showed a GI50 [1] of 620 nM, a GI50 (K562) of 6 nM and a GI50 (HeLa) of 120 nM. The Activity (CCRF-CEM [2]) was “Dose-dependent effect”, the Activity (CCRF-CEM [3]) was “tde” and the GI50 (HT-29) was 220 nM. For the same compound, the GI50 (CCRF-CEM [4]) was 5 nM and the GI50 [5] was 1930 nM.

`O=S1(=O)C=Cc2ccc(S(=O)(=O)NCc3ccccc3)cc21` showed a GI50 [1] of 700 nM, a GI50 (K562) of 720 nM and a GI50 (HeLa) of 10 nM. The Activity (CCRF-CEM [2]) was “Dose-dependent effect”, the Activity (CCRF-CEM [3]) was “tde” and the GI50 (HT-29) was 840 nM. For the same compound, the GI50 (CCRF-CEM [4]) was 330 nM and the GI50 [5] was 400 nM.

`COc1ccc(NC(=O)c2ccc3c(c2)S(=O)(=O)C=C3)cc1` gave a GI50 [1] of 2 nM, a GI50 (K562) of 47 nM and a GI50 (HeLa) of 3 nM. For the same compound, the Activity (CCRF-CEM [6]) was “Active”, the Activity (CCRF-CEM [7]) was “Active” and the Activity (CCRF-CEM [2]) was “Dose-dependent effect”. For the same compound, the Activity (CCRF-CEM [8]) was 83%, the Activity (CCRF-CEM [3]) was “tde” and the Activity (CCRF-CEM [9]) was “Active”. The GI50 (HT-29) was 350 nM, the Activity (CCRF-CEM [10]) was 30.4% and the GI50 (CCRF-CEM [4]) was 4 nM. The GI50 [5] was 760 nM, the Activity (CCRF-CEM [11]) was “Active” and the Activity (CCRF-CEM [12]) was “Active”.

With `NS(=O)(=O)c1ccc2c(c1)S(=O)(=O)C=C2` the GI50 [1] was 5890 nM, the GI50 (K562) was 29400 nM and the GI50 (HeLa) was 2210 nM. The Activity (CCRF-CEM [2]) was “Dose-dependent effect”, the Activity (CCRF-CEM [3]) was “tde” and the GI50 (HT-29) was 8550 nM. It also gave a GI50 (CCRF-CEM [4]) of 2860 nM and a GI50 [5] of 7140 nM.

Compound `COc1ccc(CCNC(=O)c2ccc3c(c2)S(=O)(=O)C=C3)cc1` has a GI50 [1] of 640 nM, a GI50 (K562) of 2660 nM and a GI50 (HeLa) of 40 nM. For the same compound, the Activity (CCRF-CEM [2]) was “Dose-dependent effect”, the Activity (CCRF-CEM [3]) was “tde” and the GI50 (HT-29) was 2080 nM. It also gave a GI50 (CCRF-CEM [4]) of 730 nM and a GI50 [5] of 1320 nM.

With `O=S1(=O)C=Cc2ccc(O)cc21` the GI50 [1] was 7530 nM, the GI50 (K562) was 51100 nM and the Activity (CCRF-CEM [2]) was “Dose-dependent effect”. For the same compound, the Activity (CCRF-CEM [3]) was “tde”, the GI50 (HT-29) was 2040 nM and the GI50 (CCRF-CEM [4]) was 19200 nM. For the same compound, the GI50 [5] was 24000 nM.

Source: ChEMBL document CHEMBL1212837, “Benzo[b]thiophene-6-carboxamide 1,1-dioxides: inhibitors of human cancer cell growth at nanomolar concentrations” (2010)
